# High-throughput results: PubChem BioAssay, The Scripps Research Institute Molecular Screening Center
# Sampled rows, rich in hits. Any-hit rate of the full collection: about 2.5%.
# GSTO1 inh: inhibitors of recombinant GSTO1, primary screen, counter-screen for RBBP9 inhibitor project, biochemical, fluorescence polarization. Glutathione S-transferase omega-1 (Homo sapiens), P78417. activity-based probe fluorescence polarization. inhibition, % at 5.96 µM. 300,000 tested, 1.1% active. AID 1974, 2009;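 active means inhibition above the campaign mean inhibition plus 3 SD, cut at about 35% in these data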;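 further: 0% = GSTO1-1 with DMSO and 100% = wells lacking GSTO1-1 enzyme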
# TDP2 absorb: human TDP2 enzyme inhibitors, primary screen, biochemical, epi absorbance, recombinant enzyme. Tyrosyl-DNA phosphodiesterase 2 (Homo sapiens), O95551. T5PNP hydrolysis, p-nitrophenol absorbance 415 nm. inhibition, % at 12.8 µM. 370,000 tested, 0.34% active;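 active means inhibition above the mean of all tested compounds plus 3 SD, set per campaign, cut at about 25% in these data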;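 further: 0% = DMSO with enzyme and 100% = buffer with substrate but no TDP2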
#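 Assay system: Recombinant human TDP2 | Quantity: 120 nM TDP2 per well | Incubation: 2 h at 37 °C | Signal: Epi absorbance | Evaluation: Percent inhibition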
# PAD4 FP inh: human PAD4 inhibitors, primary screen, biochemical, fluorescence polarization, 1536-well format. 330,000 tested, 0.41% active. Protein-arginine deiminase type-4 (Homo sapiens), Q9UM07. inhibition, % at 6.36 µM. recombinant PAD4, RCA probe fluorescence polarization;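 active means percent inhibition above a cutoff equal to the mean of all tested compounds plus 3 SD, cut at about 15% in these data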;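 further: 0% = PAD4 with RCA probe and DMSO and 100% = probe without PAD4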
# PRMT1 FP inh: PRMT1 methyltransferase inhibitors, primary screen, biochemical, fluorescence polarization; 370,000 tested, 1.3% active; recombinant PRMT1, activity-based probe fluorescence polarization; Protein arginine N-methyltransferase 1 (Homo sapiens), Q99873; inhibition, % at 2.79 µM;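 active means inhibition above about 21% made by adding two undisclosed values, limit read from the data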
# E coli Lon inh: inhibitors of E. coli Lon protease, primary screen, biochemical, fluorescence polarization | purified E. coli Lon protease | inhibition, % at 7.94 µM | 360,000 tested, 0.42% active | AID 602123, 2011; in the data active means inhibition above about 13%, passing the limit was not always enough;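 further: 0% = enzyme with probe and DMSO and 100% = no enzyme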
# Target sequence (P0A9M0 whole entry, looked up): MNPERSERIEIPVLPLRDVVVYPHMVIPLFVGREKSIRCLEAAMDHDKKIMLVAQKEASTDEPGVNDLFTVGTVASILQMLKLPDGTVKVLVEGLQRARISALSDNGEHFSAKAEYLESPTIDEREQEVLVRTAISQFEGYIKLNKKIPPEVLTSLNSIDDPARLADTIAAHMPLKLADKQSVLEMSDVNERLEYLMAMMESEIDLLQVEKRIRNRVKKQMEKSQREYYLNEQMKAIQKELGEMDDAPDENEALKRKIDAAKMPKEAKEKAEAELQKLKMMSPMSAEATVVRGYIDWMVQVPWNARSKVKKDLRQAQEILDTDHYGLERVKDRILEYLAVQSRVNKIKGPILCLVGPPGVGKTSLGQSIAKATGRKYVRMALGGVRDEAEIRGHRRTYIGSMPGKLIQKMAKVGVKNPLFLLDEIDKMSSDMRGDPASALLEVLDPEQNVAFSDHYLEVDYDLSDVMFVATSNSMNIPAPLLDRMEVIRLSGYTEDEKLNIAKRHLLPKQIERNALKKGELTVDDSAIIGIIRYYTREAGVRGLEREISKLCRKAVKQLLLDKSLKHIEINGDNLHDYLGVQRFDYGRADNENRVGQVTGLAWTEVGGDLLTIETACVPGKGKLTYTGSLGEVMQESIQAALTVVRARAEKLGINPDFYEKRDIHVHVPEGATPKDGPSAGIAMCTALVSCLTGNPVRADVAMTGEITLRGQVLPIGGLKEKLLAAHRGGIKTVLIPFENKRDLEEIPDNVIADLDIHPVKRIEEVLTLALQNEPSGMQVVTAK
# E coli Lon conf: E. coli Lon protease inhibitor retest, confirmation, biochemical, fluorescence polarization. purified E. coli Lon. inhibition, % at 7.94 µM. 1,400 tested, 31% active. AID 602230, 2012. shares compounds with E coli Lon inh; in the data active means inhibition above about 16%;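 further: 0% = enzyme with probe and DMSO and 100% = no enzyme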
# Numbers without * were called inactive; / = not tested or not shown.
SMILES,GSTO1 inh,TDP2 absorb,PAD4 FP inh,PRMT1 FP inh,E coli Lon inh,E coli Lon conf
COc1cccc(/C=N/NC(=O)c2ccc(=O)n(C)c2)c1OC,4.3,12.1,1.9,-2.0,22.4*,3.6
CC1CC2=C(NC(=S)NC2c2cccc(F)c2)/C(=C/c2cccc(F)c2)C1 (centres undefined),/,-3.8,/,13.7,-3.2,/
Cc1ccc(S(=O)(=O)NCc2ccc3c(c2)cc(C)n3C)cc1,0.7,-7.3,11.4,2.3,16.3*,-1.8
CCOC(=O)Nc1cc(C)c(Cl)cc1OC,1.0,2.2,-0.5,-0.7,4.6,/
O=C(NCCS(=O)(=O)N1CCN(c2ccccc2F)CC1)C1CC(=O)N(c2ccc(F)cc2)C1 (centres undefined),3.1,-10.8,1.5,-1.1,74.9*,-8.5
Cc1ccc(-c2nnn(CC(=O)N(c3ccc(F)cc3)C(C(=O)NC3CCCC3)c3ccncc3)n2)o1 (centres undefined),4.0,-17.7,2.1,-4.4,17.6*,-12.6
Clc1ccc2nc(-c3ccccc3)c(Cc3ccsc3)n2c1,/,/,/,/,17.7*,12.1
CC(C)(C)c1ccc(-c2nnc(SCC(=O)c3ccc4ccccc4c3)n2-c2ccc(Cl)cc2)cc1,/,6.6,/,9.1,/,/
N=c1c2c(ccn1CCCCc1ccccc1)Oc1ccc3ccccc3c1C2c1ccccc1 (centres undefined),/,10.4,/,-5.2,/,/
O=C(NNC(=O)c1ccccc1-n1cccc1)c1cncc(Br)c1,/,5.6,-0.6,-4.3,37.9*,-55.1
CCN(CC)S(=O)(=O)c1ccc(N2CCOCC2)c(NC(=O)c2cc3ccccc3o2)c1,/,1.4,/,-0.3,29.7*,-1.6
CC(=O)c1sc(NC(=O)c2ccc(Cl)cc2)nc1C,3.4,-4.7,0.1,7.6,-2.0,/
O=C(O)c1ccc2c(c1)C1C=CCC1C(c1cc3c(cc1Br)OCO3)N2 (centres undefined),12.3,6.2,-6.6,-5.6,1.2,/
CCn1c(=O)n(CC(=O)N2CCCC2)c(=O)c2ccccc21,/,4.6,/,-0.5,/,/
COc1ccc(Nc2ccc(Nc3ccc(OC)cc3)nn2)cc1,5.6,-4.4,-0.9,0.7,-4.5,/
O=c1cc(-c2ccc(O)cc2)oc2c1ccc1ccccc12,/,-3.0,-2.2,-1.8,-1.6,/
O=C1c2sccc2-c2cccc3cccc1c23,/,-2.0,/,13.7,54.1*,29.8*
Nc1nnc2cc(Br)ccc2n1,/,0.8,/,7.7,65.9*,32.9*
CCOC(=O)C(N)CSC1CC(=O)N(c2ccc(C(=O)OC)cc2)C1=O (centres undefined),1.2,-6.5,-3.4,20.6,1.3,/
CCC(C)NC(=O)C1CCCN(S(=O)(=O)c2ccc3c(c2)CC(C)N3C(=O)C2CC2)C1 (centres undefined),1.0,-4.8,3.1,-3.0,-2.6,/
COc1ccc(OC)c(C(=O)CSc2nnc(SCc3cccc4ccccc34)s2)c1,/,-4.1,/,-1.8,/,/
CN1CCN(C(=O)COCc2cc(-c3ccc4c(c3)OCO4)on2)CC1,1.7,2.5,-2.2,-0.3,-11.2,/
CC(=O)N/N=C/c1cc(C(C)C)cc(/C=N/NC(C)=O)c1O,0.8,-7.6,1.2,10.9,69.4*,100.5*
NC(=O)c1ccc(NC(=O)COC(=O)c2ccc(Br)c(S(=O)(=O)N3CCOCC3)c2)cc1,/,10.8,/,-3.7,-4.9,/
O=C1c2ccccc2C(=O)N1N(c1ccccc1)c1ccccc1,/,4.1,/,1.7,-3.4,/
Nc1nc(C2C(=O)CCCC2=O)cs1,0.1,16.8,1.0,13.1,30.3*,15.6
COc1ccc(C2C=C(c3ccc(Br)cc3)Nc3nc(N4C(=O)CCC4=O)nn32)cc1 (centres undefined),9.8,-0.3,3.0,5.9,25.1*,-9.2
CCCCC1=CC2=C(c3ccco3)C(=O)C(C)(OC(=O)c3ccc(OC)cc3)C(=O)C2=CN1CC1CC1 (centres undefined),5.3,5.0,-5.3,12.3,39.2*,20.3*
CC1(C)Cc2c(ccc3ccccc23)/C(=C/C(=O)N2CCCCC2)N1,0.8,-11.6,-8.7,-1.8,-1.0,/
